Measured values reported in ChEMBL document CHEMBL1208778, “Synthesis and anti-cancer activity of chalcone linked imidazolones” (2010).
One block for each compound: values may come before it.

Legend:
Type in all cases: functional
[1] = Growth inhibition of human RPMI8266 cells
Procedure, shortened: (§1)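 Five-dose testing was run within the NCI (Bethesda) in vitro Anticancer Screen Program on a panel of 53 human tumour cell lines from nine cancer types. Growth inhibition is reported as GI50.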

K562 = test: Growth inhibition of human K562 cells; procedure, shortened: as §1
A549 = test: Growth inhibition of human A549 cells; procedure, shortened: as §1
EKVX = test: Growth inhibition of human EKVX cells; procedure, shortened: as §1
HOP-62 = test: Growth inhibition of human HOP62 cells; procedure, shortened: as §1
HOP-92 = test: Growth inhibition of human HOP92 cells; procedure, shortened: as §1
NCI-H226 = test: Growth inhibition of human NCI-H226 cells; procedure, shortened: as §1
NCI-H23 = test: Growth inhibition of human NCI-H23 cells; procedure, shortened: as §1
NCI-H322M = test: Growth inhibition of human NCI-H322M cells; procedure, shortened: as §1
NCI-H460 = test: Growth inhibition of human NCI-H460 cells; procedure, shortened: as §1
COLO 205 = test: Growth inhibition of human COLO205 cells; procedure, shortened: as §1
HCC 2998 = test: Growth inhibition of human HCC2998 cells; procedure, shortened: as §1
HCT-116 = test: Growth inhibition of human HCT116 cells; procedure, shortened: as §1
HCT-15 = test: Growth inhibition of human HCT15 cells; procedure, shortened: as §1
HT-29 = test: Growth inhibition of human HT-29 cells; procedure, shortened: as §1
KM12 = test: Growth inhibition of human KM12 cells; procedure, shortened: as §1
SW-620 = test: Growth inhibition of human SW620 cells
Procedure, shortened: (§2)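 Compounds that passed a preliminary screen were tested at five doses in the NCI (Bethesda) in vitro Anticancer Screen Program against a 53-line human tumour panel spanning leukemia, lung, colon, CNS, melanoma, ovarian, renal, prostate and breast. Growth inhibition is reported as GI50.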

SF-268 = test: Growth inhibition of human SF268 cells; procedure, shortened: as §1
SF-295 = test: Growth inhibition of human SF295 cells; procedure, shortened: as §1
SF-539 = test: Growth inhibition of human SF539 cells; procedure, shortened: as §1
SNB-19 = test: Growth inhibition of human SNB19 cells; procedure, shortened: as §2
SNB-75 = test: Growth inhibition of human SNB75 cells; procedure, shortened: as §2
U-251 = test: Growth inhibition of human U251 cells; procedure, shortened: as §2
A498 = test: Growth inhibition of human A498 cells; procedure, shortened: as §1
786-0 = test: Growth inhibition of human 786-0 cells; procedure, shortened: as §1
ACHN = test: Growth inhibition of human ACHN cells; procedure, shortened: as §1
CAKI-1 = test: Growth inhibition of human Caki1 cells; procedure, shortened: as §1
RXF 393 = test: Growth inhibition of human RXF393 cells; procedure, shortened: as §1
SN12C = test: Growth inhibition of human SN12C cells; procedure, shortened: as §2
UO-31 = test: Growth inhibition of human UO31 cells; procedure, shortened: as §2
PC-3 = test: Growth inhibition of human PC3 cells; procedure, shortened: as §1
OVCAR-3 = test: Growth inhibition of human OVCAR-3 cells; procedure, shortened: as §1
OVCAR-4 = test: Growth inhibition of human OVCAR4 cells; procedure, shortened: as §1
OVCAR-5 = test: Growth inhibition of human OVCAR5 cells; procedure, shortened: as §1
OVCAR-8 = test: Growth inhibition of human OVCAR8 cells; procedure, shortened: as §1
NCI/ADR-RES = test: Growth inhibition of human NCI/ADR-RES cells; procedure, shortened: as §1
SK-OV-3 = test: Growth inhibition of human SKOV3 cells; procedure, shortened: as §2
MCF7 [2] = test: Growth inhibition of human MCF7 cells; procedure, shortened: as §1
MDA-MB-231 = test: Growth inhibition of human MDA-MB-231 cells; procedure, shortened: as §1
[3] = Growth inhibition of human Hs 578T cells; procedure, shortened: as §1
BT-549 = test: Growth inhibition of human BT549 cells; procedure, shortened: as §1
T47D = test: Growth inhibition of human T47D cells; procedure, shortened: as §2
LOX IMVI = test: Growth inhibition of human LOXIMVI cells; procedure, shortened: as §1
Malme-3M = test: Growth inhibition of human MALME-3M cells; procedure, shortened: as §1
M14 = test: Growth inhibition of human M14 cells; procedure, shortened: as §1
MDA-MB-435 = test: Growth inhibition of human MDA-MB-435 cells; procedure, shortened: as §1
SK-MEL-2 = test: Growth inhibition of human SK-MEL-2 cells; procedure, shortened: as §1
SK-MEL-28 = test: Growth inhibition of human SK-MEL-28 cells; procedure, shortened: as §1
SK-MEL-5 = test: Growth inhibition of human SK-MEL-5 cells; procedure, shortened: as §1
UACC-257 = test: Growth inhibition of human UACC257 cells; procedure, shortened: as §2
UACC-62 = test: Growth inhibition of human UACC62 cells; procedure, shortened: as §2
MCF7 [4] = test: Cell cycle arrest in human MCF7 cells assessed as accumulation at G0 phase at 10 uM after 24 hrs by FACS analysis
Procedure, shortened: (§3)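 MCF-7 breast carcinoma cells were exposed to 10 µM test compound for 24 h, with DMSO as the vehicle control. Cell-cycle distribution was read by FACS as the percentage of cells in G0, G1, S and G2/M.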

MCF7 [5] = test: Cell cycle arrest in human MCF7 cells assessed as accumulation at G1 phase at 10 uM after 24 hrs by FACS analysis; procedure, shortened: as §3
MCF7 [6] = test: Cell cycle arrest in human MCF7 cells assessed as accumulation at S phase at 10 uM after 24 hrs by FACS analysis; procedure, shortened: as §3
MCF7 [7] = test: Cell cycle arrest in human MCF7 cells assessed as accumulation at G2/M phase at 10 uM after 24 hrs by FACS analysis; procedure, shortened: as §3
MCF7 [8] = test: Cell cycle arrest in human MCF7 cells assessed as accumulation at G0 phase at 30 uM after 24 hrs by FACS analysis
Procedure, shortened: (§4)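 MCF-7 cells were treated at 30 µM for 24 h alongside a DMSO control. Fractions in G0, G1, S and G2/M phases were measured by FACS, and values are means of three experiments.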

MCF7 [9] = test: Cell cycle arrest in human MCF7 cells assessed as accumulation at G1 phase at 30 uM after 24 hrs by FACS analysis; procedure, shortened: as §4
MCF7 [10] = test: Cell cycle arrest in human MCF7 cells assessed as accumulation at S phase at 30 uM after 24 hrs by FACS analysis; procedure, shortened: as §4
MCF7 [11] = test: Cell cycle arrest in human MCF7 cells assessed as accumulation at G2/M phase at 30 uM after 24 hrs by FACS analysis; procedure, shortened: as §4
NCI-H522 = test: Growth inhibition of human NCI-H522 cells; procedure, shortened: as §1
TK-10 = test: Growth inhibition of human TK10 cells; procedure, shortened: as §2

GI50 (K562): 3350 nM
GI50 (A549): 3890 nM
GI50 (NCI-H226): 24800 nM
GI50 (NCI-H23): 3350 nM
GI50 (NCI-H322M): 10600 nM
GI50 (NCI-H460): 2490 nM
GI50 (COLO 205): 2010 nM
GI50 (HCC 2998): 4090 nM
GI50 (HCT-116): 3020 nM
GI50 (HCT-15): 3100 nM
GI50 (HT-29): 3330 nM
GI50 (SW-620): 2410 nM
GI50 (U-251): 1610 nM
GI50 (786-0): 2980 nM
GI50 (ACHN): 2760 nM
GI50 (PC-3): 2820 nM
GI50 (OVCAR-3): 3080 nM
GI50 (OVCAR-4): 5300 nM
GI50 (OVCAR-5): 5440 nM
GI50 (OVCAR-8): 2800 nM
GI50 (SK-OV-3): 11100 nM
GI50 (MCF7 [2]): 2470 nM
GI50 (MDA-MB-231): 3860 nM
GI50 (BT-549): 9320 nM
GI50 (T47D): 4240 nM
GI50 (MDA-MB-435): 3120 nM
GI50 (SK-MEL-2): 8260 nM
GI50 (SK-MEL-28): 5630 nM
GI50 (SK-MEL-5): 3180 nM
SMILES: O=C(/C=C/c1cccc(O)c1)c1cccc(-n2cc(-c3ccccc3)[nH]c2=O)c1
GI50 [1]: 2150 nM
GI50 (EKVX): 15600 nM
GI50 (HOP-62): 6930 nM
GI50 (HOP-92): 5040 nM
GI50 (KM12): 1830 nM
GI50 (SF-268): 4530 nM
GI50 (SF-295): 18200 nM
GI50 (SF-539): 1980 nM
GI50 (SNB-19): 10900 nM
GI50 (SNB-75): 12100 nM
GI50 (A498): 14300 nM
GI50 (CAKI-1): 13300 nM
GI50 (RXF 393): 1890 nM
GI50 (SN12C): 3140 nM
GI50 (UO-31): 2160 nM
GI50 (NCI/ADR-RES): 3730 nM
GI50 [3]: 6140 nM
GI50 (LOX IMVI): 1850 nM
GI50 (Malme-3M): 6210 nM
GI50 (M14): 4530 nM
GI50 (UACC-257): 7680 nM
GI50 (UACC-62): 3650 nM
Activity (MCF7 [4]): 2.1%
Activity (MCF7 [5]): 57.26%
Activity (MCF7 [6]): 18.48%
Activity (MCF7 [7]): 22.16%
Activity (MCF7 [8]): 11.07%
Activity (MCF7 [9]): 53.92%
Activity (MCF7 [10]): 17.21%
Activity (MCF7 [11]): 17.8%

GI50 (K562): 400 nM
GI50 (A549): 3550 nM
GI50 (NCI-H226): 2310 nM
GI50 (NCI-H23): 2780 nM
GI50 (NCI-H322M): 2520 nM
GI50 (NCI-H460): 2410 nM
GI50 (NCI-H522): 1650 nM
GI50 (COLO 205): 2290 nM
GI50 (HCC 2998): 13700 nM
GI50 (HCT-116): 1230 nM
GI50 (HCT-15): 2330 nM
GI50 (HT-29): 1900 nM
GI50 (SW-620): 1620 nM
GI50 (U-251): 580 nM
GI50 (786-0): 1570 nM
GI50 (ACHN): 1840 nM
GI50 (OVCAR-3): 1560 nM
GI50 (OVCAR-4): 2210 nM
GI50 (OVCAR-5): 2190 nM
GI50 (OVCAR-8): 990 nM
GI50 (SK-OV-3): 4210 nM
GI50 (MCF7 [2]): 1270 nM
GI50 (MDA-MB-231): 3350 nM
GI50 (BT-549): 1450 nM
GI50 (T47D): 1920 nM
GI50 (MDA-MB-435): 2060 nM
GI50 (SK-MEL-2): 2070 nM
GI50 (SK-MEL-28): 3640 nM
GI50 (SK-MEL-5): 1530 nM
SMILES: O=C(/C=C/c1cccc(O)c1)c1cccc(-n2cc(-c3ccc(Cl)cc3)[nH]c2=O)c1
GI50 [1]: 1550 nM
GI50 (EKVX): 2400 nM
GI50 (HOP-62): 2360 nM
GI50 (HOP-92): 1600 nM
GI50 (KM12): 1340 nM
GI50 (SF-268): 1780 nM
GI50 (SF-295): 1790 nM
GI50 (SF-539): 1680 nM
GI50 (SNB-19): 1920 nM
GI50 (SNB-75): 1460 nM
GI50 (A498): 3710 nM
GI50 (CAKI-1): 1720 nM
GI50 (RXF 393): 1510 nM
GI50 (SN12C): 1950 nM
GI50 (TK-10): 2830 nM
GI50 (UO-31): 550 nM
GI50 (NCI/ADR-RES): 2200 nM
GI50 [3]: 4000 nM
GI50 (LOX IMVI): 1570 nM
GI50 (Malme-3M): 1830 nM
GI50 (M14): 2010 nM
GI50 (UACC-257): 4070 nM
GI50 (UACC-62): 1850 nM
Activity (MCF7 [4]): 3.1%
Activity (MCF7 [5]): 59.35%
Activity (MCF7 [6]): 13.92%
Activity (MCF7 [7]): 23.63%
Activity (MCF7 [8]): 17.17%
Activity (MCF7 [9]): 58.33%
Activity (MCF7 [10]): 13.7%
Activity (MCF7 [11]): 10.8%
